{"data": "Experimental data from different studies"}
{"SMILES": "CN(C)c1ccc(CNc2ccc(C(=O)O)cc2)cc1", "tested on": "NCI-H69", "assay": "cell growth or viability, resazurin", "setting": "72 h", "measurement": "IC50", "result": "> 100 µM"}
{"SMILES": "CCS(=O)(=O)Oc1ccc(C=NNC(=O)CSc2nc3ccc(Cl)cc3c(=O)n2-c2ccccc2)cc1", "tested on": "Salmonella enterica", "assay": "microbial growth, broth dilution", "test system": "TYPHIMURIUM", "measurement": "MIC", "result": "21 µg/mL"}
{"SMILES": "Cc1n[nH]c2ccc3nc(-c4ccc(C(=O)NCCN(C)C)cc4)c4c(c3c12)CCCC4", "tested on": "BJ", "assay": "cell growth or viability", "setting": "72 h", "measurement": "GI50", "result": "7.16 µM"}
{"SMILES": "CC(C)c1ccc(/C=C2\\N=C(SCC(=O)O)N(c3ccccc3)C2=O)cc1", "tested on": "Bacillus cereus", "assay": "microbial growth, broth dilution", "test system": "ATCC14579", "measurement": "MIC", "result": "12 µg/mL"}
{"SMILES": "CC(=O)C1=NN(c2ccccc2)C(=C(C#N)C(=O)c2ccc(Nc3cnccn3)cc2)S1", "tested on": "Salmonella enterica", "assay": "microbial growth, broth dilution", "test system": "ATCC13076 TYPHIMURIUM", "measurement": "MIC", "result": "100 µg/mL"}
{"SMILES": "Cc1cccc2c(=O)n(-c3ccccc3)c(SCC(=O)NN=Cc3ccc(OS(C)(=O)=O)cc3)nc12", "tested on": "Bacillus cereus", "assay": "microbial growth, well diffusion", "setting": "20 µg/mL", "measurement": "inhibition zone", "result": "2 mm"}
{"SMILES": "Cc1n[nH]c2ccc3nc(-c4ccc(C(=O)NCCN(C)C)cc4F)c4c(c3c12)CCCCC4", "tested on": "BJ", "assay": "cell growth or viability", "setting": "72 h", "measurement": "GI50", "result": "> 10 µM"}
{"SMILES": "O=C(O)c1cn(C2CC2)c2cc(N3CCNCC3)c(F)cc2c1=O", "tested on": "Bacillus cereus", "assay": "microbial growth, well diffusion", "setting": "20 µg/mL", "measurement": "inhibition zone", "result": "5 mm"}
{"SMILES": "COc1ccc(N2N=C(C(C)=O)SC2=C(C#N)C(=O)c2ccc(Nc3cnccn3)cc2)cc1", "tested on": "Salmonella enterica", "assay": "microbial growth, broth dilution", "test system": "ATCC13076 TYPHIMURIUM", "measurement": "MIC", "result": "50 µg/mL"}
{"SMILES": "COc1cc(CNc2ccc(C(=O)O)cc2)cc(OC)c1O", "tested on": "NCI-H69", "assay": "cell growth or viability, resazurin", "setting": "72 h", "measurement": "IC50", "result": "> 100 µM"}
{"SMILES": "CCCS(=O)(=O)Oc1ccc(C=NNC(=O)CSc2nc3ccc(Cl)cc3c(=O)n2-c2ccccc2)cc1OC", "tested on": "Bacillus cereus", "assay": "microbial growth, well diffusion", "setting": "20 µg/mL", "measurement": "inhibition zone", "result": "2 mm"}
{"SMILES": "CC(=O)OCC1=C(C(=O)O)N2C(=O)[C@@H](NC(=O)Cc3cccs3)[C@H]2SC1", "tested on": "Salmonella enterica", "assay": "microbial growth, broth dilution", "test system": "ATCC13076 TYPHIMURIUM", "measurement": "MIC", "result": "3.12 µg/mL"}
{"SMILES": "COc1ccccc1CNc1ccc(C(=O)O)cc1", "tested on": "NCI-H69", "assay": "cell growth or viability, resazurin", "setting": "72 h", "measurement": "IC50", "result": "> 100 µM"}
{"SMILES": "Cc1n[nH]c2ccc3nc(-c4ccc(C(=O)NCCN(C)C)cc4F)c4c(c3c12)CCCC4", "tested on": "BJ", "assay": "cell growth or viability", "setting": "72 h", "measurement": "GI50", "result": "2.21 µM"}
{"SMILES": "COc1ccc(C=NNC(=O)CSc2nc3c(C)cccc3c(=O)n2-c2ccccc2)cc1OS(C)(=O)=O", "tested on": "Salmonella enterica", "assay": "microbial growth, well diffusion", "test system": "TYPHIMURIUM", "setting": "20 µg/mL", "measurement": "inhibition zone", "result": "3 mm"}
{"SMILES": "CCc1nc(C(N)=O)c(Nc2ccc(N3CCC(N4CCN(C)CC4)CC3)c(OC)c2)nc1NC1CCOCC1", "tested on": "BJ", "assay": "cell growth or viability", "setting": "72 h", "measurement": "GI50", "result": "> 10 µM"}
{"SMILES": "O=C(O)c1ccc(NCc2ccc([N+](=O)[O-])cc2)cc1", "tested on": "NCI-H69", "assay": "cell growth or viability, resazurin", "setting": "72 h", "measurement": "IC50", "result": "> 100 µM"}
{"SMILES": "CN(C)CCNC(=O)c1ccc(-c2nc3ccc4[nH]ncc4c3c3c2CCCCC3)c(F)c1", "tested on": "BJ", "assay": "cell growth or viability", "setting": "72 h", "measurement": "GI50", "result": "6.58 µM"}
{"SMILES": "N=c1sc(C(=O)c2ccc(Nc3cnccn3)cc2)nn1-c1ccccc1", "tested on": "Salmonella enterica", "assay": "microbial growth, broth dilution", "test system": "ATCC13076 TYPHIMURIUM", "measurement": "MIC", "result": "100 µg/mL"}
